Only some compounds are listed: those with a hit (about 1.7% of all), similar ones and a draw of the others.
DNMT1 block = blocks human DNA methyltransferase DNMT1. DNMT1 molecular beacon, Hinp1I cleavage, fluorescence. inhibition (reported as % activation of signal), % at 10 µM. AID 588458. 360,000 tested, 0.83% active; in the data active = inhibition above about 50%
STEP block = inhibitors of human striatal-enriched phosphatase STEP | recombinant STEP, OMFP fluorogenic substrate, fluorescence | inhibition, % at 20 µM | 360,000 tested, 0.25% active | AID 588621;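 active = inhibition at 20 µM, scaled per plate between control wells, above about 37%, limit read from the data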
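Material: STEP (striatal-enriched tyrosine phosphatase) enzyme, cell-free; Compound dosing: 20 µM single dose in 1% DMSO; Technique: fluorescence read at 480 nm ex / 540 nm em; Times: reaction 20 min, ambient temperature; Medium: 50 mM Bis-Tris pH 6.0 with 2.5 mM DTT and 0.005% Tween 20; Also added: OMFP at 25 µM.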
Casp6 inh = inhibitors of human caspase-6. P55212. purified caspase-6, Z-VEID-R110 cleavage fluorescence. inhibition, % at 12.5 µM. 350,000 tested, 0.53% active. AID 686996;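 active = mean inhibition across replicates at least about 35%, with every replicate also reaching that limit, limit read from the data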
Target sequence (P55212 24-179 limits assumed): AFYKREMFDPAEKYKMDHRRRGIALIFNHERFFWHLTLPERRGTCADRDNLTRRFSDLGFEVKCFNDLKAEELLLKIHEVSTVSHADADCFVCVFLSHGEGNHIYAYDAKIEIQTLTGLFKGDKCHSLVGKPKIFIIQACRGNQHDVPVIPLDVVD
Target sequence (P55212 194-293 limits assumed): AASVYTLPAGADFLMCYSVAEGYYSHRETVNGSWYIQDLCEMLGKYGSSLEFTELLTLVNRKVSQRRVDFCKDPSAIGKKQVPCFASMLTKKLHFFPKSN
LMPTP block = LMPTP (human) inhibition | recombinant LMPTP-A, OMFP fluorogenic substrate, fluorescence intensity | inhibition, % at 20 µM | 360,000 tested, 0.22% active | AID 651560;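 active = compounds that cut the enzyme signal by at least half of the control window in the single-dose screen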
Target sequence (P24666 whole entry, looked up): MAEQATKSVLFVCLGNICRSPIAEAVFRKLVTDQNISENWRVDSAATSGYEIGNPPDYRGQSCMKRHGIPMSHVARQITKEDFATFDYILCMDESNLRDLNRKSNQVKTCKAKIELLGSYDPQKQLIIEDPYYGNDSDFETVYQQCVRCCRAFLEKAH
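Test system: LMPTP-A, protein tyrosine phosphatase of low molecular weight; Input: 0.625 nM enzyme; Incubation: 50 min dark incubation at room temperature; Signal: endpoint fluorescence intensity from OMFP dephosphorylation; Read-out basis: % inhibition versus control wells.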
SUMO1 PPI mod = SUMO1-SIM interaction modulation | 360,000 tested, 0.33% active | inhibition, % at 20 µM | AID 602429 | SUMO1 binding to a labelled peptide, TR-FRET, 1 h; in the data active = inhibition above about 37%
Scp-1 inhibitor = inhibitors of human Scp-1 phosphatase | Q9GZU7 | Recombinant Scp1, phosphopeptide, malachite green phosphate absorbance | inhibition, % at 20 µM | 340,000 tested, 0.88% active | AID 493091;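 active = inhibition above about 50% at 20 µM, limit read from the data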
Target sequence (Q9GZU7 76-261 limits assumed): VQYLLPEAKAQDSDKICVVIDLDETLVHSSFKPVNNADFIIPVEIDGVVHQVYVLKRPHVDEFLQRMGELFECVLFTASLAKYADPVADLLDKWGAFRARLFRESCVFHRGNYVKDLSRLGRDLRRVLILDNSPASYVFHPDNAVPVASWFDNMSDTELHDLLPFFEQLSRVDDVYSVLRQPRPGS
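Material – SCP-1 phosphatase catalytic domain, residues 76-261 · Buffer or medium – Acidic Tris acetate buffer with magnesium and detergent · Also added – Phospho 17-mer peptide substrate · Compound – single 20 µM dose, 1% DMSO · Times – 45 min room-temperature reaction, 5 min colour, 30 min stabiliser · Technique – Phosphate-binding colour reagent, absorbance read at 630 nm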
A number is an active result; 0 = inactive; - = not tested or not shown.

SMILES	DNMT1 block	STEP block	Casp6 inh	LMPTP block	SUMO1 PPI mod	Scp-1 inhibitor
Cc1cc(C)c(OCC(=O)N(C)CC(=O)Nc2ccc(N3CCOCC3)cc2)c(C)c1	0	0	0	0	0	0
O=C(Nc1ccc2oc(=O)ccc2c1)c1ccc(-c2cccc([N+](=O)[O-])c2)o1	0	0	0	54.0	75.3	0
Cc1ccc(C(=O)NCCNc2ccc(Cl)cc2[N+](=O)[O-])o1	0	0	-	0	0	0
Cc1cc(-c2nn(-c3ccccc3)cc2/C=C2\SC(N)=NC2=O)ccc1OC(C)C	0	0	0	0	0	0
O=C1Cc2c(-c3ccccc3)cc(-c3cccc(Cl)c3)nc2-c2ccccc2N1	0	0	0	0	0	0
COc1ccc(S(=O)(=O)CCC(=O)N2CCN(c3ccc([N+](=O)[O-])cc3)CC2)cc1	0	0	0	0	0	0
CC(=O)c1cccc(NC(=O)c2cccc3c(-c4cccc(C(N)=O)c4)coc23)c1	0	0	0	0	49	-
COc1cccc(NC(=O)N2CCC(C(N)=O)(N3CCCCC3)CC2)c1	0	0	-	0	0	0
CCCCOC(=O)c1ccc(NC(=O)c2cc(Cl)c(Cl)cc2C(=O)O)cc1	0	0	0	0	0	0
COc1ccc(S(=O)(=O)Nc2cc(SCC(=O)O)c(O)c3ccccc23)cc1	0	0	93	0	0	0
N/C(Cc1cccc2ccccc12)=N\OC(=O)c1ccccc1F	0	0	41	0	0	0
Cc1ccc(-c2nc3ncccc3o2)cc1NC(=O)c1ccc([N+](=O)[O-])o1	0	0	-	0	0	0
CC(C)NC(=O)Nc1ccc2c(c1)CC(=O)N([C@H](C)CO)C[C@@H](C)[C@H](CN(C)C(=O)Nc1ccc(F)cc1)O2	-	-	0	-	-	-
NC1=C(Br)C(=O)c2ncccc2C1=O	63.3	0	99.6	0	0	0
COCCNc1nc(NCc2cnc(C)cn2)c2sccc2n1	0	0	0	53	0	-
O=C(O)c1c2c(nc3ccc(S(=O)(=O)N4CCC(C(=O)NCc5ccccc5)CC4)cc13)CCCC2	0	0	0	0	0	-
COc1ccccc1CNc1nc(-c2cc(C)n(C)c2C)cs1	76	0	-	0	0	0
O=c1ccc2cc3c4c(c2o1)CCCN4CCC3	0	0	0	0	0	0
C[C@@H]1CN([C@@H](C)CO)C(=O)c2cccc(NC(=O)c3ccncc3)c2O[C@@H]1CN(C)Cc1ccc(C(=O)O)cc1	-	-	0	-	-	-
Cc1cc(=O)oc2cc(NC(=O)c3ccccc3OC(F)F)ccc12	0	0	0	0	0	0
CCOC(=O)c1c(C)n(C)c2ccc(OCC(O)CN3CCC(C)CC3)cc12 (stereo unspecified)	0	0	0	0	0	0
COc1ccc(Br)cc1/C=C(\C(=O)O)c1ccc(S(=O)(=O)N2CCCCC2)s1	0	0	36.9	0	0	0
CCCC(C)C(=O)Nc1nc(C)c(-c2csc(Nc3cc(Cl)ccc3C)n2)s1 (stereo unspecified)	0	0	0	0	78	0
COc1ccc(C(=O)/C(C#N)=N/Nc2ccc([N+](=O)[O-])cc2)cc1	0	95.8	0	73.4	0	65.6
CN(CCCC(=O)O)c1ccc(N=Nc2ccc([N+](=O)[O-])cc2)cc1	0	99.1	0	77.2	0	110.5
SMILES	DNMT1 block	STEP block	Casp6 inh	LMPTP block	SUMO1 PPI mod	Scp-1 inhibitor
CC(OC(=O)c1n[nH]c2ccccc12)C(=O)Nc1ccccc1[N+](=O)[O-] (stereo unspecified)	0	0	36	0	0	0
CC(C)(C)NC(=O)C(c1ccccc1)N(Cc1cccs1)C(=O)c1csnn1 (stereo unspecified)	0	0	-	0	0	0
O=C(Nc1cccc(NC(=O)c2ccc(-c3ccc(Br)cc3)o2)c1)c1ccco1	0	0	-	0	44	0
Cc1c2cc[n+](CCN3CCCCC3)cc2c(C)c2c1[nH]c1ccc(O)cc12	0	0	-	0	92	0
CCOc1ccc(OCC)c(NC(=O)CSCCc2ccccn2)c1	0	0	0	0	0	0
O=C(C[C@@H]1C[C@H]2c3cc(NC(=O)Nc4ccc(C(F)(F)F)cc4)ccc3O[C@H]2[C@@H](CO)O1)NCc1ccc2c(c1)OCO2	-	-	0	-	-	-
CCCCCC(=O)Nc1nc(C)c(-c2csc(Nc3ccc(Cl)cc3)n2)s1	0	0	-	0	0	0
COc1cc(OC)c(OC)cc1/C=C1/Cc2ccccc2C1=O	0	0	0	0	0	0
O=C(c1ccccc1[N+](=O)[O-])N1N=C(c2ccccc2)CC1(O)C(F)(F)F (stereo unspecified)	0	0	0	0	0	0
CS(=O)(=O)Nc1cccc(NC(=O)c2cccc3c(-c4cccc(C(N)=O)c4)coc23)c1	0	0	0	0	0	-
COc1ccc2[nH]c3c(=O)n(/N=C/c4ccc(OC)c(CN5CCCC5)c4)c(C)nc3c2c1	0	0	0	0	66.2	0
N#Cc1ccccc1NC(=O)CNc1cc(S(=O)(=O)N2CCOCC2)ccc1NCC1CCCO1 (stereo unspecified)	0	0	0	0	0	0
CCCN(C(=O)c1ccc2c(SCC(=O)O)c3c(nc2c1)CCC3)c1cccc(C)c1	0	0	65	0	0	0
COc1cc(C2/C(=C(\O)c3ccc4c(c3)CC(C)O4)C(=O)C(=O)N2CC2CCCO2)cc(OC)c1OC (stereo unspecified)	0	0	0	0	0	0
O=C(O)CCCNc1cc(N2CCN(C(=O)c3ccco3)CC2)c2noc3c2c1C(=O)c1ccccc1-3	0	45	0	0	54	78
O=C(CCCn1c(SCC(=O)c2ccc(O)c(O)c2)nc2ccccc2c1=O)NCC1CCCO1 (stereo unspecified)	0	0	-	51	0	0
CCCCCCCCCCCCCCCC[n+]1ccc(C(N)=O)cc1	0	0	-	0	52	0
CCN(CC)C1CCN(Cc2c(C(=O)N3CCCCCCC3)nc3ccc(Cl)cn23)C1 (stereo unspecified)	0	0	64	0	0	0
Cc1nc2nc(-c3ccccc3)cc(=O)n2[nH]1	0	0	-	0	0	0
O=C(N/N=C/c1oc(O)c2ccccc12)c1ccccc1O	0	0	37	0	0	0
O=C(Nc1ccccc1N1CCCC1)c1cccc(-c2cc3ccccc3oc2=O)c1	0	0	-	0	0	0
CCc1sc(N2[C@H](C#N)[C@H](c3ccccc3-c3cccc(C)c3)[C@H]2CO)nc1C	-	-	0	-	-	-
Cc1[nH]nc(SCC(=O)N2CCCC2)c1[N+](=O)[O-]	0	0	0	0	0	0
[N-]=[N+]=NCc1ccccc1C[C@@]1(C(=O)N2CCOCC2)N=C(c2ccc(OCCCO)cc2)O[C@@H]1c1ccccc1	-	-	0	-	-	-
COc1ccc2cc1Oc1ccc(cc1)C[C@H]1c3c(cc(OC)c4c3Oc3c(ccc5c3[C@H](C2)N(C)CC5)O4)CCN1C	0	0	-	68	0	0
Cc1ccc(S(=O)(=O)N2CCOCC2)cc1NC(=O)COC(=O)C1COc2ccccc2O1 (stereo unspecified)	0	0	0	0	0	0
CN(Cc1ccccc1)C(=O)C1CCN(S(=O)(=O)c2ccc3nc4c(c(C(=O)O)c3c2)CCCC4)CC1	0	0	62	0	0	0

Screening data deposited in PubChem BioAssay by several laboratories.
